How the values were obtained:
[1] = tested on: Tyrosine-protein kinase ABL1 (Homo sapiens), P00519 [F317I]; experiment: Binding affinity to human non-phosphorylated ABL1 F317I mutant (S229 to K512 residues) expressed in mammalian expression system assessed as residual binding level at 1 uM by Kinomescan method relative to control
In short: (§1)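 Kinome-wide selectivity panel run by the KINOMEscan method, with the test compound at a single concentration of 1 μM. Wild-type and mutant kinases were profiled in the same screen.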

[2] = target: Tyrosine-protein kinase ABL1 (Homo sapiens) (UniProt P00519); experiment: Binding affinity to wild-type human phosphorylated ABL1 (S229 to K512 residues) expressed in mammalian expression system assessed as residual binding level at 1 uM by Kinomescan method relative to control
[3] = target: Tyrosine-protein kinase ABL2 (Homo sapiens) (UniProt P42684); experiment: Binding affinity to wild-type human ABL2 (A248 to G542 residues) expressed in bacterial expression system assessed as residual binding level at 1 uM by Kinomescan method relative to control; in short: as §1
[4] = target: Tyrosine-protein kinase BTK (Homo sapiens) (UniProt Q06187); experiment: Binding affinity to wild-type human full length BTK (M1 to S659 residues) expressed in mammalian expression system assessed as residual binding level at 1 uM by Kinomescan method relative to control
Sequence of Tyrosine-protein kinase BTK (Homo sapiens) (Q06187 whole entry, the tested form may be a part): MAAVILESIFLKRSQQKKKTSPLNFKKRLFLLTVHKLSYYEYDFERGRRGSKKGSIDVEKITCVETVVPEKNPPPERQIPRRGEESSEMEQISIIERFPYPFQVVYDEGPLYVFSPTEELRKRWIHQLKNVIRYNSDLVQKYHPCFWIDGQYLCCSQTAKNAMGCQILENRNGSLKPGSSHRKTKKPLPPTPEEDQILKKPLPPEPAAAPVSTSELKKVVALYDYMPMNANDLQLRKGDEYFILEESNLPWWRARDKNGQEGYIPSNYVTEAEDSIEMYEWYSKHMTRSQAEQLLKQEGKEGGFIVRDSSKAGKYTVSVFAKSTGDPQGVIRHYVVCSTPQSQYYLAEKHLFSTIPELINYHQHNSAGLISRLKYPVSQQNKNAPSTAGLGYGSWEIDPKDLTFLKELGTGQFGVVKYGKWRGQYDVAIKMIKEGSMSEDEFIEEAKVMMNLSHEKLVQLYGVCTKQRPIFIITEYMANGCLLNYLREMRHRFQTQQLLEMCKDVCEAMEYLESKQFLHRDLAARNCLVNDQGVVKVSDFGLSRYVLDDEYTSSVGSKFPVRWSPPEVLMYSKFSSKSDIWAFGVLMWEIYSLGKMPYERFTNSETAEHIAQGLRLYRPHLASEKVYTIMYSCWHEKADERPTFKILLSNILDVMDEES

[5] = target: Calcium/calmodulin-dependent protein kinase type II subunit beta (Homo sapiens) (UniProt Q13554); experiment: Binding affinity to wild-type human partial length CAMK2B (M1 to Q380 residues) expressed in bacterial expression system assessed as residual binding level at 1 uM by Kinomescan method relative to control
[6] = target: Dual specificity protein kinase CLK2 (Homo sapiens) (UniProt P49760); experiment: Binding affinity to wild-type human partial length CLK2 (D144 to R498 residues) expressed in bacterial expression system assessed as residual binding level at 1 uM by Kinomescan method relative to control
Sequence of Dual specificity protein kinase CLK2 (Homo sapiens) (P49760 whole entry, looked up, the tested form may be a part): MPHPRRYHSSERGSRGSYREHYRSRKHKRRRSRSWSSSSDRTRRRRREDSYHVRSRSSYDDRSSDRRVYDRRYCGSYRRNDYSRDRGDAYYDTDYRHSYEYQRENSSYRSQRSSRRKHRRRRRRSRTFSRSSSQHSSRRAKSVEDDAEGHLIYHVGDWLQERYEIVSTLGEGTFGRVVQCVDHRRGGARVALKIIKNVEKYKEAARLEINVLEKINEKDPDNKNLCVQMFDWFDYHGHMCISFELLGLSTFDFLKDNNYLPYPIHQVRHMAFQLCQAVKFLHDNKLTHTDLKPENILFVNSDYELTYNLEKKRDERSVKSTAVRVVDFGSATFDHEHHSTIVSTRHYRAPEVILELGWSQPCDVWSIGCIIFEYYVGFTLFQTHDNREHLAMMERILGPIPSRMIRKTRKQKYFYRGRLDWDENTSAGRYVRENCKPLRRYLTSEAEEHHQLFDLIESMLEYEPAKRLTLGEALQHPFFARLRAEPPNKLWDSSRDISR

[7] = target: Serine/threonine-protein kinase DCLK1 (Homo sapiens) (UniProt O15075); experiment: Binding affinity to wild-type human partial length DCAMKL1 (L270 to A662 residues) expressed in mammalian expression system assessed as residual binding level at 1 uM by Kinomescan method relative to control
[8] = tested on: Epidermal growth factor receptor (Homo sapiens), P00533 [G719S]; experiment: Binding affinity to human partial length EGFR G719S mutant (R669 to V1011 residues) expressed in bacterial expression system assessed as residual binding level at 1 uM by Kinomescan method relative to control; in short: as §1
[9] = tested on: Epidermal growth factor receptor (Homo sapiens), P00533 [UNDEFINED MUTATION]; experiment: Binding affinity to human partial length EGFR L747-T751del/Sins mutant expressed in bacterial expression system assessed as residual binding level at 1 uM by Kinomescan method relative to control; in short: as §1
[10] = target: Ephrin type-A receptor 4 (Homo sapiens) (UniProt P54764); experiment: Binding affinity to wild-type human partial length EPHA4 (T601 to R897 residues) expressed in bacterial expression system assessed as residual binding level at 1 uM by Kinomescan method relative to control
[11] = target: Focal adhesion kinase 1 (Homo sapiens) (UniProt Q05397); experiment: Binding affinity to wild-type human partial length FAK (D402 to R696 residues) expressed in bacterial expression system assessed as residual binding level at 1 uM by Kinomescan method relative to control
[12] = tested on: Receptor-type tyrosine-protein kinase FLT3 (Homo sapiens), P36888 [UNDEFINED MUTATION]; experiment: Binding affinity to human partial length FLT3 ITD mutant expressed in bacterial expression system assessed as residual binding level at 1 uM by Kinomescan method relative to control; in short: as §1
Sequence of Receptor-type tyrosine-protein kinase FLT3 (Homo sapiens), P36888 [UNDEFINED MUTATION] (P36888 whole entry, looked up, stated change not applied, the tested form may be a part): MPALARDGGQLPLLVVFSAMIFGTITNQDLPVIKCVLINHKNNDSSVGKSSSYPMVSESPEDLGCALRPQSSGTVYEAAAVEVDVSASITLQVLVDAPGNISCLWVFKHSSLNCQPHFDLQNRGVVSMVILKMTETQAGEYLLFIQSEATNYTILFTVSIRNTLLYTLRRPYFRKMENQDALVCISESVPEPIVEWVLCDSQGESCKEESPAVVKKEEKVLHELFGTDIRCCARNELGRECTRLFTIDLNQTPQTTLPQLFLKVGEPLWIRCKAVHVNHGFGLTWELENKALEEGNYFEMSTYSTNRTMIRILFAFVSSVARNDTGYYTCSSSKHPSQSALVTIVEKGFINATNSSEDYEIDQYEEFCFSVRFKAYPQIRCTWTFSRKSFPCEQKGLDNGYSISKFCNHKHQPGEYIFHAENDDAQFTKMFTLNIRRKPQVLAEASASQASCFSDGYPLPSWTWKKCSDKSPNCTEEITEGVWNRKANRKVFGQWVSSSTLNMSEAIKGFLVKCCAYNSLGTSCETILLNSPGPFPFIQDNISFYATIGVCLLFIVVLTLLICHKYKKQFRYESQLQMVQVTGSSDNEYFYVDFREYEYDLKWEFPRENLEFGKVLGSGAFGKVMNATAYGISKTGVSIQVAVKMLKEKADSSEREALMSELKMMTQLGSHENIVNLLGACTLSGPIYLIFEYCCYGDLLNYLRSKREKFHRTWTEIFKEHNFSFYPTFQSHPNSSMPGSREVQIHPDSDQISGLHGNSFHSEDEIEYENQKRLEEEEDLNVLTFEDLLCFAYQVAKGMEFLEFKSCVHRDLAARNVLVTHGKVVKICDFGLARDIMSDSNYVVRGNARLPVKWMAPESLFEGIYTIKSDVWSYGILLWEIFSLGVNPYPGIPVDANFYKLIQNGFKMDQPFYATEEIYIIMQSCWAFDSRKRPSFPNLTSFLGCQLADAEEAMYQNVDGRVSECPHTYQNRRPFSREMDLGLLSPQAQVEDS

[13] = target: Insulin-like growth factor 1 receptor (Homo sapiens) (UniProt P08069); experiment: Binding affinity to wild-type human partial length IGF1R (L972 to D1294 residues) expressed in bacterial expression system assessed as residual binding level at 1 uM by Kinomescan method relative to control
[14] = target: Interleukin-1 receptor-associated kinase 1 (Homo sapiens) (UniProt P51617); experiment: Binding affinity to wild-type human partial length IRAK1 (R194 to S712 residues) expressed in mammalian expression system assessed as residual binding level at 1 uM by Kinomescan method relative to control
[15] = target: Tyrosine-protein kinase JAK1 (Homo sapiens) (UniProt P23458); experiment: Binding affinity to wild-type human partial length JAK1 JH2 pseudokinase domain (R537 to D855 residues) expressed in mammalian expression system assessed as residual binding level at 1 uM by Kinomescan method relative to control
Sequence of Tyrosine-protein kinase JAK1 (Homo sapiens) (P23458 whole entry, the tested form may be a part): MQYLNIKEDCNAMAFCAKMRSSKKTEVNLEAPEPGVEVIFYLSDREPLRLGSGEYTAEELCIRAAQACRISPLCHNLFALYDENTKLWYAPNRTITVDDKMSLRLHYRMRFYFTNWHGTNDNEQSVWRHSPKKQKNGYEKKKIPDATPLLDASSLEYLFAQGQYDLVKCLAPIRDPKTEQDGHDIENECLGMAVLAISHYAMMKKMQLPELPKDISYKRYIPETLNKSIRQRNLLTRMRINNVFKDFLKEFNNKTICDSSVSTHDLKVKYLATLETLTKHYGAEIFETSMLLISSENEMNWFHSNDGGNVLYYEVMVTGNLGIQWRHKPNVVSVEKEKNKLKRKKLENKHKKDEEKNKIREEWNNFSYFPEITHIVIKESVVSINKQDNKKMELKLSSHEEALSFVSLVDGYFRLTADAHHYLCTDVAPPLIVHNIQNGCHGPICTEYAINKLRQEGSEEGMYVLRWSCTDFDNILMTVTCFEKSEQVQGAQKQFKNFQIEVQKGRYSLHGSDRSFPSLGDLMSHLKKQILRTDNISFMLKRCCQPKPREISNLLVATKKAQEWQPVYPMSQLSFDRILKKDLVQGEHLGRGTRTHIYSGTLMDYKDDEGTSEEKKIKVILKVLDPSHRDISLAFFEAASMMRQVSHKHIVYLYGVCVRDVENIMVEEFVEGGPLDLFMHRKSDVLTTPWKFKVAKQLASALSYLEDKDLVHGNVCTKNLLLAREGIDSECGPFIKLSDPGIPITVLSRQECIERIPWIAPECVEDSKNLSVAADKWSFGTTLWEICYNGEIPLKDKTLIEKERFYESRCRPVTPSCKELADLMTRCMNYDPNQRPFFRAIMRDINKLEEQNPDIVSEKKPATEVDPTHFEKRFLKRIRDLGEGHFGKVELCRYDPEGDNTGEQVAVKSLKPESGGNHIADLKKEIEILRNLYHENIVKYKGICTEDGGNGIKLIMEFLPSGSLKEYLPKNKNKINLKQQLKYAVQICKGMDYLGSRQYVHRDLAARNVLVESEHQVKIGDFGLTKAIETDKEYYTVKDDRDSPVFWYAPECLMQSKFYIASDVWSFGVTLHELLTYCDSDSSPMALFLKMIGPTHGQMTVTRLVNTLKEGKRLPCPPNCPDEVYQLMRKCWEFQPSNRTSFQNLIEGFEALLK

[16] = tested on: Mast/stem cell growth factor receptor Kit (Homo sapiens), P10721 [A829P]; experiment: Binding affinity to human partial length KIT A829P mutant (I571 to D952 residues) expressed in mammalian expression system assessed as residual binding level at 1 uM by Kinomescan method relative to control; in short: as §1
[17] = target: Mitogen-activated protein kinase 13 (Homo sapiens) (UniProt O15264); experiment: Binding affinity to wild-type human full length p38-delta (M1 to L365 residues) expressed in bacterial expression system assessed as residual binding level at 1 uM by Kinomescan method relative to control
Sequence of Mitogen-activated protein kinase 13 (Homo sapiens) (O15264 whole entry, the tested form may be a part): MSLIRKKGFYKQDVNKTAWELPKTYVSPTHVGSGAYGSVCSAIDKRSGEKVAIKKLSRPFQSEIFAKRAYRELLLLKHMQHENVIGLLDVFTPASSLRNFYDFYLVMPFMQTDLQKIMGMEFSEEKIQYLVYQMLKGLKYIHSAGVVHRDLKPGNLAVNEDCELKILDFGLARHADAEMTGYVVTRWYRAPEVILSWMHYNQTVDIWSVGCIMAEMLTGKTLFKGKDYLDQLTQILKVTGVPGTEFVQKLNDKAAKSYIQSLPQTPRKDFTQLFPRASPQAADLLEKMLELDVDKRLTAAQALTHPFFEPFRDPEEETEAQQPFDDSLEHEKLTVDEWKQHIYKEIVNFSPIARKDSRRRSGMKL

[18] = target: Platelet-derived growth factor receptor alpha (Homo sapiens) (UniProt P16234); experiment: Binding affinity to wild-type human partial length PDGFRA (V575 to D1002 residues) expressed in mammalian expression system assessed as residual binding level at 1 uM by Kinomescan method relative to control
[19] = target: Serine/threonine-protein kinase N1 (Homo sapiens) (UniProt Q16512); experiment: Binding affinity to wild-type human partial length PKN1 (E598 to C948 residues) expressed in bacterial expression system assessed as residual binding level at 1 uM by Kinomescan method relative to control
[20] = tested on: Mycobacterium tuberculosis; experiment: Binding affinity to wild-type Mycobacterium tuberculosis partial length PKNB (M1 to G279 residues) expressed in mammalian expression system assessed as residual binding level at 1 uM by Kinomescan method relative to control; in short: as §1
[21] = target: Protein kinase C theta type (Homo sapiens) (UniProt Q04759); experiment: Binding affinity to wild-type human partial length PRKCQ (L350 to S706 residues) expressed in bacterial expression system assessed as residual binding level at 1 uM by Kinomescan method relative to control
[22] = target: Serine/threonine-protein kinase PRP4 homolog (Homo sapiens) (UniProt Q13523); experiment: Binding affinity to wild-type human partial length PRP4 (D657 to I1007 residues) expressed in bacterial expression system assessed as residual binding level at 1 uM by Kinomescan method relative to control
Sequence of Serine/threonine-protein kinase PRP4 homolog (Homo sapiens) (Q13523 whole entry, the tested form may be a part): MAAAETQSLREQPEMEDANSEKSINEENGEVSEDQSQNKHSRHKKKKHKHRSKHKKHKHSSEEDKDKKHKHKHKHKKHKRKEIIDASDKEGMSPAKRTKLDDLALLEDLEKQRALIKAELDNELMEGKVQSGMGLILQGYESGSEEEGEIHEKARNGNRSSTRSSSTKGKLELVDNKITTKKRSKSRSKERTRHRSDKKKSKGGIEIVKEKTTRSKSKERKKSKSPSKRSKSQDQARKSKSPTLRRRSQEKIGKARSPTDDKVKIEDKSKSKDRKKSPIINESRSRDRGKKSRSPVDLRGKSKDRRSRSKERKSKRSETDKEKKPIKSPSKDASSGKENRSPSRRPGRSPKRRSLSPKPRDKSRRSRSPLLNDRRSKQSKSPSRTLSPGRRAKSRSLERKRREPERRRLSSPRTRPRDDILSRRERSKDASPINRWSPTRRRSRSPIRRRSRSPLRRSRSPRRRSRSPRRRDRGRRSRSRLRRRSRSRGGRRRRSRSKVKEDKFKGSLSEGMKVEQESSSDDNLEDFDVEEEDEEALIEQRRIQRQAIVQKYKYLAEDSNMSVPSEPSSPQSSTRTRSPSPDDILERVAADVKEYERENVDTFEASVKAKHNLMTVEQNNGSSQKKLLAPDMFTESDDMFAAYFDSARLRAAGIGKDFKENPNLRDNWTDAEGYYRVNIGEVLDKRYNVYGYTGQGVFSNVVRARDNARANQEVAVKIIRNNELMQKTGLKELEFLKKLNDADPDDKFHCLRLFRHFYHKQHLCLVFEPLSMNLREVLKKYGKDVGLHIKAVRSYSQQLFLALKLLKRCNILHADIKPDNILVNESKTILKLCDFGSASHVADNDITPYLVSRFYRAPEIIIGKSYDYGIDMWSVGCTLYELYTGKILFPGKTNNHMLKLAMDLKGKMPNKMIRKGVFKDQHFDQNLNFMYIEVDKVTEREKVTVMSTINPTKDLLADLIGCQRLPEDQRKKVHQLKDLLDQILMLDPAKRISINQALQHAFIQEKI

[23] = target: SRSF protein kinase 3 (Homo sapiens) (UniProt Q9UPE1); experiment: Binding affinity to wild-type human partial length SRPK3 (P41 to P567 residues) expressed in bacterial expression system assessed as residual binding level at 1 uM by Kinomescan method relative to control
[24] = target: Serine/threonine-protein kinase 36 (Homo sapiens) (UniProt Q9NRP7); experiment: Binding affinity to wild-type human partial length STK36 (M1 to T271 residues) expressed in bacterial expression system assessed as residual binding level at 1 uM by Kinomescan method relative to control

Question: For `C=CC(=O)Nc1cc(Nc2ncc(Cl)c(Nc3ccccc3S(=O)(=O)C(C)C)n2)c(OC)cc1N(C)CCN(C)C`, which Activity [1] is on record?
Answer: 0.05%

Question: What about the Activity [2] of the same compound?
Answer: 7.5%

Question: And the Activity [3]?
Answer: 50%

Question: What about the Activity [4] of the same compound?
Answer: 0%

Question: And the Activity [5]?
Answer: 48%

Question: And the Activity [6]?
Answer: 1.7%

Question: And the Activity [7]?
Answer: 14%

Question: And the Activity [8]?
Answer: 0%

Question: What about the Activity [9] of the same compound?
Answer: 0.45%

Question: What about the Activity [10] of the same compound?
Answer: 80%

Question: And the Activity [11]?
Answer: 0%

Question: And the Activity [12]?
Answer: 7.6%

Question: What about the Activity [13] of the same compound?
Answer: 0.55%

Question: And the Activity [14]?
Answer: 21%

Question: What about the Activity [15] of the same compound?
Answer: 63%

Question: And the Activity [16]?
Answer: 45%

Question: And the Activity [17]?
Answer: 100%

Question: And the Activity [18]?
Answer: 83%

Question: And the Activity [19]?
Answer: 41%

Question: And the Activity [20]?
Answer: 50%

Question: What about the Activity [21] of the same compound?
Answer: 48%

Question: And the Activity [22]?
Answer: 82%

Question: And the Activity [23]?
Answer: 77%

Question: What about the Activity [24] of the same compound?
Answer: 88%
